Data reported in ChEMBL document CHEMBL1123062, “Relationship between structure and antineoplastic activity of (arylsulfonyl)hydrazones of 4-pyridinecarboxaldehyde” (1985).

How the values were obtained:
P388 [1] = assay: Compound was evaluated for antitumor activity in mice (control group) bearing P388 leukemic cells from average survival time; assay type: functional, Mus musculus
Outline: (§1)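 Ascites forms of Sarcoma 180 or P388 leukemia carried in CDF-1 mice. Recipients were implanted from donors with 7-day tumor growth. Compound given once daily for six consecutive days starting 24 h after implantation, with a tested range of 50–200 mg/kg per day. Hydrochloride salt solutions were adjusted to pH 6.5–7.0. Survival time was averaged, days ± SE. Body weight was tracked as a toxicity indicator.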

P388 [2] = assay: Compound was evaluated for antitumor activity in mice bearing P388 leukemic cells from average survival time; assay type: functional, Mus musculus; outline: as §1
P388 [3] = assay: Compound was evaluated for average change in body weight from onset to the termination of drug therapy in mice bearing P388 leukemic cells; assay type: functional, Mus musculus
Outline: (§2)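 Ascitic Sarcoma 180 or P388 leukemia carried in CDF-1 mice; recipients transplanted from donors bearing 7-day tumors. Compound given once daily for six consecutive days from 24 h after implantation, over 50–200 mg/kg per day; hydrochloride salt solutions adjusted to pH 6.5–7.0. Mice weighed; % body-weight change onset to end of therapy taken as host toxicity; maximum effective daily dose reported from survival prolongation.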

P388 [4] = assay: Maximum effective daily dose required to inhibit the tumors of P388 leukemia; assay type: functional, Mus musculus; outline: as §2
Mus musculus [5] = species on record: Mus musculus; assay: Ratio of average survival time of treated to control mice bearing P388 leukemia; assay type: functional
Outline: (§3)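 In CDF-1 mice bearing ascitic P388 leukemia or Sarcoma 180 from 7-day donors, dosing ran once daily for six days from 24 h post-implant (range 50–200 mg/kg/day; HCl salts adjusted to pH 6.5–7.0). % T/C was the average survival time of treated over control animals × 100, reported at the maximum effective daily dose.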

Mus musculus [6] = species on record: Mus musculus; assay: Ratio of average survival time of treated to control mice bearing sarcoma 180 ascites cells; assay type: functional; outline: as §3
Mus musculus [7] = species on record: Mus musculus; assay: Average change in body weight from onset to the termination of drug therapy in mice bearing sarcoma 180 ascites cells; assay type: functional; outline: as §2
[8] = Maximum effective daily dose required to inhibit the tumors of sarcoma 180 ascites cells; assay type: functional, Mus musculus; outline: as §2
[9] = Compound was evaluated for antitumor activity in mice (control group) bearing sarcoma 180 ascites cells from average survival time; assay type: functional, Mus musculus; outline: as §1
[10] = Compound was evaluated for antitumor activity in mice bearing sarcoma 180 ascites cells from average survival time; assay type: functional, Mus musculus; outline: as §1
P388 [11] = assay: Compound was evaluated for antitumor activity in mice (control group) bearing P388 leukemic cells and average survival time; assay type: functional, Mus musculus; outline: as §1
P388 [12] = assay: Compound was evaluated for antitumor activity in mice bearing P388 leukemic cells and average survival time; assay type: functional, Mus musculus; outline: as §1
[13] = Compound was evaluated for antitumor activity in mice bearing sarcoma 180 ascites cells and average survival time; assay type: functional, Mus musculus; outline: as §1
[14] = Compound was evaluated for antitumor activity in mice (control group) bearing sarcoma 180 ascites cells and average survival time; assay type: functional, Mus musculus; outline: as §1
P388 [15] = assay: Compound was evaluated for antitumor activity in mice bearing P388 leukemic cells, and average change in body weight from onset to the termination of therapy; assay type: functional, Mus musculus; outline: as §2
[16] = Compound was evaluated for average change in body weight from onset to the termination of drug therapy in mice bearing sarcoma 180 ascites cells; assay type: functional, Mus musculus; outline: as §2
P388 [17] = assay: Compound was evaluated for antitumor activity in mice bearing P388 leukemic cells, and average change in body weight from onset to the termination of drug therapy; assay type: functional, Mus musculus; outline: as §2

Cc1ccc(S(=O)(=O)N/N=C/c2ccc([N+](=O)[O-])cc2)cc1.Cl
Time (P388 [1]): 14.2 days
Time (P388 [2]): 15.2 days
Weight change (P388 [3]): -3%
Dose (P388 [4]): 200 mg/kg
T/C (Mus musculus [5]): 107%
T/C (Mus musculus [6]): 197%
Weight change (Mus musculus [7]): -17.4%
Dose [8]: 100 mg/kg
Time [9]: 15 days
Time [10]: 29.6 days

Cl.O=[N+]([O-])c1ccc(/C=N/NS(=O)(=O)c2ccccc2)cc1
Time (P388 [11]): 14.2 days
Time (P388 [12]): 14.8 days
Dose (P388 [4]): 150 mg/kg
T/C (Mus musculus [5]): 104%
T/C (Mus musculus [6]): 182%
Weight change (Mus musculus [7]): -12.1%
Dose [8]: 150 mg/kg
Time [13]: 20.8 days
Time [14]: 11.4 days
Weight change (P388 [15]): -0.1%

COc1ccc(S(=O)(=O)N/N=C/c2ccc([N+](=O)[O-])cc2)cc1.Cl
Time (P388 [11]): 14.8 days
Time (P388 [12]): 14.6 days
Weight change (P388 [3]): -5.7%
Dose (P388 [4]): 200 mg/kg
T/C (Mus musculus [5]): 99%
T/C (Mus musculus [6]): 159%
Weight change (Mus musculus [7]): -19%
Dose [8]: 100 mg/kg
Time [13]: 23.8 days
Time [14]: 15 days

Cc1cc(C)c(S(=O)(=O)N/N=C/c2ccc([N+](=O)[O-])cc2)c(C)c1.Cl
Time (P388 [1]): 14.2 days
Time (P388 [2]): 17.2 days
Weight change (P388 [3]): -3.5%
Dose (P388 [4]): 150 mg/kg
T/C (Mus musculus [5]): 121%
T/C (Mus musculus [6]): 231%
Weight change (Mus musculus [7]): -10.2%
Dose [8]: 100 mg/kg
Time [13]: 26.4 days
Time [14]: 11.4 days

Cc1ccc(S(=O)(=O)N/N=C/c2ccncc2)cc1.Cl
Time (P388 [11]): 14.6 days
Time (P388 [12]): 17.2 days
Dose (P388 [4]): 150 mg/kg
T/C (Mus musculus [5]): 118%
T/C (Mus musculus [6]): 249%
Weight change (Mus musculus [7]): -14.5%
Dose [8]: 100 mg/kg
Time [13]: 36.4 days
Time [14]: 14.6 days
Weight change (P388 [15]): -7.6%

CC(=O)Nc1ccc(S(=O)(=O)N/N=C/c2ccncc2)cc1.Cl
Time (P388 [1]): 14.6 days
Time (P388 [2]): 17.6 days
Dose (P388 [4]): 150 mg/kg
T/C (Mus musculus [5]): 121%
T/C (Mus musculus [6]): 288%
Weight change (Mus musculus [7]): -5.2%
Dose [8]: 150 mg/kg
Time [9]: 11.8 days
Time [10]: 34 days
Weight change (P388 [15]): -3.1%

Cc1cc(C)c(S(=O)(=O)N/N=C/c2ccncc2)c(C)c1.Cl
Time (P388 [11]): 14.6 days
Time (P388 [12]): 18.8 days
Weight change (P388 [3]): -2.2%
Dose (P388 [4]): 100 mg/kg
T/C (Mus musculus [5]): 129%
T/C (Mus musculus [6]): 239%
Weight change (Mus musculus [7]): -8.4%
Dose [8]: 50 mg/kg
Time [13]: 34 days
Time [14]: 14.2 days

O=[N+]([O-])c1ccc(/C=N/NS(=O)(=O)c2ccc(Cl)cc2)cc1
Time (P388 [11]): 14.2 days
Time (P388 [12]): 15.2 days
Weight change (P388 [3]): -2.4%
Dose (P388 [4]): 200 mg/kg
T/C (Mus musculus [5]): 107%
T/C (Mus musculus [6]): 189%
Weight change (Mus musculus [7]): -16%
Dose [8]: 100 mg/kg
Time [13]: 28.4 days
Time [14]: 15 days

Cl.O=S(=O)(N/N=C/c1ccncc1)c1ccc(Cl)cc1
Time (P388 [1]): 14.8 days
Time (P388 [2]): 16.6 days
Dose (P388 [4]): 200 mg/kg
T/C (Mus musculus [5]): 112%
T/C (Mus musculus [6]): 242%
Weight change (Mus musculus [7]): -5.4%
Dose [8]: 150 mg/kg
Time [9]: 11.8 days
Time [10]: 28.6 days
Weight change (P388 [15]): -5.4%

COc1ccc(S(=O)(=O)N/N=C/c2ccncc2)cc1.Cl
Time (P388 [11]): 14.6 days
Time (P388 [12]): 18 days
Weight change (P388 [3]): 0.7%
Dose (P388 [4]): 150 mg/kg
T/C (Mus musculus [5]): 123%
T/C (Mus musculus [6]): 218%
Weight change (Mus musculus [7]): -10.7%
Dose [8]: 100 mg/kg
Time [13]: 31 days
Time [14]: 14.2 days

C/C(=N\NS(=O)(=O)c1c(C)cc(C)cc1C)c1ccncc1
T/C (Mus musculus [6]): 123%
Change of weight [16]: 3.2%
Dose [8]: 100 mg/kg
Time [9]: 16.8 days
Time [10]: 20.6 days

Cl.O=[N+]([O-])c1ccc(S(=O)(=O)N/N=C/c2ccncc2)cc1
Time (P388 [11]): 13.8 days
Time (P388 [12]): 17.6 days
Dose (P388 [4]): 200 mg/kg
T/C (Mus musculus [5]): 128%
T/C (Mus musculus [6]): 328%
Weight change (Mus musculus [7]): -8.1%
Dose [8]: 75 mg/kg
Time [13]: 37.4 days
Time [14]: 11.4 days
Weight change (P388 [15]): -7.5%

CN(/N=C/c1ccncc1)S(=O)(=O)c1ccc(Cl)cc1.Cl
T/C (Mus musculus [6]): 110%
Weight change (Mus musculus [7]): -4.2%
Dose [8]: 100 mg/kg
Time [9]: 14.6 days
Time [10]: 16 days

CC(C)c1cc(C(C)C)c(S(=O)(=O)N/N=C/c2ccncc2)c(C(C)C)c1.Cl
Time (P388 [11]): 13.8 days
Time (P388 [12]): 17 days
Dose (P388 [4]): 200 mg/kg
T/C (Mus musculus [5]): 123%
T/C (Mus musculus [6]): 262%
Weight change (Mus musculus [7]): -3.1%
Dose [8]: 200 mg/kg
Time [13]: 31 days
Time [14]: 11.8 days
Weight change (P388 [15]): -0.9%

Cl.O=S(=O)(N/N=C/c1ccncc1)c1ccccc1
Time (P388 [1]): 14.6 days
Time (P388 [2]): 18 days
Weight change (P388 [3]): -3.1%
Dose (P388 [4]): 150 mg/kg
T/C (Mus musculus [5]): 123%
T/C (Mus musculus [6]): 225%
Weight change (Mus musculus [7]): -8.6%
Dose [8]: 100 mg/kg
Time [13]: 32 days
Time [14]: 14.2 days

COc1ccc(S(=O)(=O)N/N=C/c2ccncc2)cc1OC.Cl
Time (P388 [1]): 14.8 days
Time (P388 [2]): 17.6 days
Weight change (P388 [17]): -3%
Dose (P388 [4]): 100 mg/kg
T/C (Mus musculus [5]): 119%
T/C (Mus musculus [6]): 278%
Weight change (Mus musculus [7]): -9.1%
Dose [8]: 200 mg/kg
Time [9]: 11.8 days
Time [10]: 32.8 days

Cc1ccc(S(=O)(=O)N/N=C/c2ccncc2)cc1
T/C (Mus musculus [6]): 222%
Weight change (Mus musculus [7]): -16.7%
Dose [8]: 100 mg/kg
Time [9]: 14.6 days
Time [10]: 32.4 days
